In PMC3618282 (International journal of pharmaceutics, 2012):
Square brackets hold non-standard residues; d marks the D form. Peptide text beside a SMILES is read from it. Sar = CNCC(=O)O

What was measured:
[1] = Transporter-mediated transepithelial Gly-Sar transport; format: in vitro ADME, canine; conditions: dog, MDCK, MDCKII-wt
Procedure, shortened: (§1)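 Monolayers under passage 6 were grown on Transwell inserts (2 × 10^5 cells/cm2) and washed with DPBS pH 7.4. Apical 0.5 mL was at pH 4.0–7.4; basolateral 1.5 mL was held at pH 7.4. [3H]Gly-Sar was run AP→BL and BL→AP. Receiver samples were taken over 60 min and replaced with fresh DPBS. Transporter-mediated Papp is [3H]Gly-Sar minus [14C]mannitol passive transport; n = 4.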

[2] = test system: apical peptide transporters in MDCKII-wt cells; test: Apical [3H]Gly-Sar uptake; format: in vitro ADME, canine
Procedure, shortened: (§2)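 Cells under passage 6 were seeded at 7 × 10^4 cells/cm2 in 12-well plates and washed with DPBS pH 7.4. Apical [3H]Gly-Sar (0.5 μCi/mL in DPBS) with unlabeled Gly-Sar (5–250 μM) was incubated 15 min at 37 °C and 4 °C. Stop was ice-cold 200 mM KCl/2 mM HEPES. Lysis in 0.3 N NaOH/0.1% Triton X-100, scintillation counting, normalised to protein. Specific uptake is 37 °C minus 4 °C. Michaelis–Menten fit gave Km and Vmax; efficiency is Vmax/Km; n = 3.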

[3] = test system: apical peptide transporters in MDCKII-MDR1 cells; test: Apical [3H]Gly-Sar uptake; format: in vitro ADME, canine
Procedure, shortened: as §2

[4] = test system: apical peptide transporters; test: Apical [3H]Gly-Sar uptake; format: in vitro ADME, canine; conditions: dog, MDCKII-MDR1 cells (apical uptake), pH 7.4
Procedure, shortened: as §2

[5] = test system: basolateral peptide transporters in MDCKII-BCRP cells; test: Basolateral [3H]Gly-Sar uptake; format: in vitro ADME, canine; conditions: basolateral uptake, MDCKII-BCRP
Procedure, shortened: (§3)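 Cells under passage 6 were seeded at 2 × 10^5 cells/cm2 on Transwell inserts (0.4 μm pore) and dosed from the basolateral side. [3H]Gly-Sar was given with unlabeled Gly-Sar (0–250 μM) at 4 °C and 37 °C. Specific uptake is 37 °C minus 4 °C, normalised to protein and fitted to Michaelis–Menten for Km and Vmax; n = 3.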

[6] = test system: basolateral peptide transporters; test: Basolateral [3H]Gly-Sar uptake; format: in vitro ADME, canine; conditions: dog, MDCKII-BCRP cells on Transwell inserts (basolateral uptake), pH 7.4
Procedure, shortened: as §3

[7] = test system: apical peptide transporters in MDCKII-MRP2 cells; test: Apical [3H]Gly-Sar uptake; format: in vitro ADME, canine
Procedure, shortened: as §2

[8] = test system: apical peptide transporters; test: Apical [3H]Gly-Sar uptake; format: in vitro ADME, canine; conditions: dog, MDCKII-MRP2 cells (apical uptake), pH 7.4
Procedure, shortened: as §2

[9] = test system: basolateral peptide transporters in MDCKII-MRP2 cells; test: Basolateral [3H]Gly-Sar uptake; format: in vitro ADME, canine; conditions: basolateral uptake, MDCKII-MRP2
Procedure, shortened: as §3

[10] = test system: basolateral peptide transporters; test: Basolateral [3H]Gly-Sar uptake; format: in vitro ADME, canine; conditions: dog, MDCKII-MRP2 cells on Transwell inserts (basolateral uptake), pH 7.4
Procedure, shortened: as §3

[11] = Transporter-mediated transepithelial Gly-Sar transport; format: in vitro ADME, canine; conditions: dog; for Papp A→B at 60 min, 0.5 μCi/mL: MDCK-MDR1, AP–BL permeability; for Papp B→A at 60 min, 0.5 μCi/mL: MDCK-MDR1, BL–AP permeability
Procedure, shortened: as §1

[12] = test system: apical peptide transporters in MDCKII-BCRP cells; test: Apical [3H]Gly-Sar uptake; format: in vitro ADME, canine
Procedure, shortened: as §2

[13] = test system: apical peptide transporters; test: Apical [3H]Gly-Sar uptake; format: in vitro ADME, canine; conditions: dog, MDCKII-BCRP cells (apical uptake), pH 7.4
Procedure, shortened: as §2

[14] = test system: basolateral peptide transporters in MDCKII-wt cells; test: Basolateral [3H]Gly-Sar uptake; format: in vitro ADME, canine
Procedure, shortened: as §3

[15] = Transporter-mediated transepithelial Gly-Sar transport; format: in vitro ADME, canine; conditions: dog
Procedure, shortened: as §1

[16] = as above; format: in vitro ADME, canine; conditions: dog, MDCKII-BCRP
Procedure, shortened: as §1

[17] = test system: basolateral peptide transporters; test: Basolateral [3H]Gly-Sar uptake; format: in vitro ADME, canine; conditions: dog, MDCKII-MDR1 cells on Transwell inserts (basolateral uptake), pH 7.4
Procedure, shortened: as §3

[18] = test system: basolateral peptide transporters in MDCKII-MDR1 cells; test: Basolateral [3H]Gly-Sar uptake; format: in vitro ADME, canine; conditions: basolateral uptake, MDCKII-MDR1
Procedure, shortened: as §3

[19] = AP–BL [14C]Mannitol permeability; format: in vitro ADME, canine; conditions: dog, MDCK, pH 7.4
[20] = AP–BL [14C]Mannitol permeability; format: in vitro ADME, canine; conditions: dog, MDCK-MDR1, pH 7.4
[21] = test system: apical peptide transporters (PepT1 and PepT2) in MDCKII cell lines; test: Inhibition of apical [3H]Gly-Sar uptake by peptide transporter inhibitors; format: cell-based, canine; conditions: inhibitor 100 μM, pH 7.4, 37 °C, 15 min, all four MDCKII cell lines
[22] = AP–BL permeability, AP chamber pH 4.0, BL pH 7.4
[23] = AP–BL permeability, AP chamber pH 5.0, BL pH 7.4
[24] = AP–BL permeability, AP chamber pH 6.0, BL pH 7.4
[25] = BL–AP permeability, AP chamber pH 4.0, BL pH 7.4
[26] = BL–AP permeability, AP chamber pH 5.0, BL pH 7.4
[27] = BL–AP permeability, AP chamber pH 6.0, BL pH 7.4
[28] = pH 7.4, AP–BL permeability, AP chamber pH 7.4, BL pH 7.4
[29] = pH 7.4, BL–AP permeability, AP chamber pH 7.4, BL pH 7.4
[30] = MDCKII-MDR1, AP chamber pH 4.0, BL pH 7.4
[31] = MDCKII-MDR1, AP chamber pH 5.0, BL pH 7.4
[32] = MDCKII-MDR1, AP chamber pH 6.0, BL pH 7.4

CN(CC(=O)O)C(=O)CN [Gly-Sar, Glycylsarcosine] (H-Gly-[Sar]-OH)
Papp A→B at 60 min, 0.5 μCi/mL [1, 22]: 13.1 ± 1.4 ×10⁻⁶ cm/s
Papp A→B at 60 min, 0.5 μCi/mL [1, 23]: 14.9 ± 2.8 ×10⁻⁶ cm/s
Papp A→B at 60 min, 0.5 μCi/mL [1, 24]: 22.2 ± 1.9 ×10⁻⁶ cm/s
Papp B→A at 60 min, 0.5 μCi/mL [1, 25]: 9.4 ± 0.4 ×10⁻⁶ cm/s
Papp B→A at 60 min, 0.5 μCi/mL [1, 26]: 6.6 ± 0.6 ×10⁻⁶ cm/s
Papp B→A at 60 min, 0.5 μCi/mL [1, 27]: 6 ± 1 ×10⁻⁶ cm/s
Papp A→B at 60 min, 0.5 μCi/mL [1, 28]: 36.7 ± 0.2 ×10⁻⁶ cm/s
Papp B→A at 60 min, 0.5 μCi/mL [1, 29]: 8 ± 0.9 ×10⁻⁶ cm/s
Km ([2]; apical uptake, MDCKII-wt): 59.7 ± 1.1 µM
Vmax ([2]; apical uptake, MDCKII-wt): 10.76 ± 1.68 fmol/mg protein/min
extracellular pH of maximal apical uptake ([2]; pH 4.0–7.4 tested, all MDCKII cell lines): 6.0
uptake in MDCKII-wt cells in comparison with transfected cells ([2]; total apical uptake at 37 °C, pH 7.4): 3–5 fold
transport efficiency relative to that in wild-type cells ([3]; apical peptide transporters, MDCKII-MDR1 vs wild-type): around 25%
Vmax ([3]; apical uptake, MDCKII-MDR1, low passage): 1.30 ± 0.36 fmol/mg protein/min
Vmax relative to that in wild-type cells ([3]; apical uptake, hMDR1-transfected vs wild-type): about 12%
Km at 15 min [4]: 29.1 ± 3.29 µM
Vmax [5]: 13.07 ± 2.61 fmol/mg protein/min
Km at 15 min [6]: 46.1 ± 2.26 µM
transport efficiency relative to that in wild-type cells ([7]; apical peptide transporters, MDCKII-MRP2 vs wild-type): ~30%
Vmax ([7]; apical uptake, MDCKII-MRP2, low passage): 4.62 ± 0.76 fmol/mg protein/min
Vmax relative to that in wild-type cells ([7]; apical uptake, hMRP2-transfected vs wild-type): ~43%
Km at 15 min [8]: 84.8 ± 18.6 µM
Vmax [9]: 8.03 ± 1.78 fmol/mg protein/min
Km at 15 min [10]: 64.6 ± 4.09 µM
Papp A→B at 60 min, 0.5 μCi/mL [11, 30]: 6 ± 0.4 ×10⁻⁶ cm/s
Papp A→B at 60 min, 0.5 μCi/mL [11, 31]: 6.4 ± 0.5 ×10⁻⁶ cm/s
Papp A→B at 60 min, 0.5 μCi/mL [11, 32]: 8 ± 0.4 ×10⁻⁶ cm/s
Papp B→A at 60 min, 0.5 μCi/mL [11, 30]: 10.1 ± 1.3 ×10⁻⁶ cm/s
Papp B→A at 60 min, 0.5 μCi/mL [11, 31]: 7.6 ± 0.8 ×10⁻⁶ cm/s
Papp B→A at 60 min, 0.5 μCi/mL [11, 32]: 8.2 ± 0.5 ×10⁻⁶ cm/s
transport efficiency relative to that in wild-type cells ([12]; apical peptide transporters, MDCKII-BCRP vs wild-type): ~41%
Vmax ([12]; apical uptake, MDCKII-BCRP, low passage): 4.50 ± 0.83 fmol/mg protein/min
Vmax relative to that in wild-type cells ([12]; apical uptake, hBCRP-transfected vs wild-type): ~42%
Km at 15 min [13]: 60.7 ± 8.56 µM
Km [14]: 13.7 ± 2.22 µM
Vmax [14]: 4.45 ± 0.04 fmol/mg protein/min
Papp A→B at 60 min, 0.5 μCi/mL ([15]; AP–BL permeability, MDCKII-MRP2, AP chamber pH 4.0, BL pH 7.4): 8.6 ± 1.1 ×10⁻⁶ cm/s
Papp A→B at 60 min, 0.5 μCi/mL ([15]; AP–BL permeability, MDCKII-MRP2, AP chamber pH 5.0, BL pH 7.4): 9.9 ± 0.8 ×10⁻⁶ cm/s
Papp A→B at 60 min, 0.5 μCi/mL ([15]; AP–BL permeability, MDCKII-MRP2, AP chamber pH 6.0, BL pH 7.4): 10.6 ± 0.1 ×10⁻⁶ cm/s
Papp B→A at 60 min, 0.5 μCi/mL ([15]; BL–AP permeability, MDCKII-MRP2, AP chamber pH 4.0, BL pH 7.4): 8.5 ± 0.6 ×10⁻⁶ cm/s
Papp B→A at 60 min, 0.5 μCi/mL ([15]; BL–AP permeability, MDCKII-MRP2, AP chamber pH 5.0, BL pH 7.4): 6.3 ± 0.4 ×10⁻⁶ cm/s
Papp B→A at 60 min, 0.5 μCi/mL ([15]; BL–AP permeability, MDCKII-MRP2, AP chamber pH 6.0, BL pH 7.4): 7.5 ± 0.5 ×10⁻⁶ cm/s
Papp A→B at 60 min, 0.5 μCi/mL ([15]; pH 7.4, AP–BL permeability, MDCKII-MRP2, AP chamber pH 7.4, BL pH 7.4): 17.7 ± 1.4 ×10⁻⁶ cm/s
Papp B→A at 60 min, 0.5 μCi/mL ([15]; pH 7.4, BL–AP permeability, MDCKII-MRP2, AP chamber pH 7.4, BL pH 7.4): 15.7 ± 0.6 ×10⁻⁶ cm/s
Papp A→B at 60 min, 0.5 μCi/mL [16, 22]: 7.1 ± 0.3 ×10⁻⁶ cm/s
Papp A→B at 60 min, 0.5 μCi/mL [16, 23]: 7.6 ± 1.2 ×10⁻⁶ cm/s
Papp A→B at 60 min, 0.5 μCi/mL [16, 24]: 10.7 ± 0.7 ×10⁻⁶ cm/s
Papp B→A at 60 min, 0.5 μCi/mL [16, 25]: 10.9 ± 0.7 ×10⁻⁶ cm/s
Papp B→A at 60 min, 0.5 μCi/mL [16, 26]: 6.5 ± 0.7 ×10⁻⁶ cm/s
Papp B→A at 60 min, 0.5 μCi/mL [16, 27]: 7.2 ± 0.9 ×10⁻⁶ cm/s
Papp A→B at 60 min, 0.5 μCi/mL [16, 28]: 18.6 ± 1.9 ×10⁻⁶ cm/s
Papp B→A at 60 min, 0.5 μCi/mL [16, 29]: 15.6 ± 0.1 ×10⁻⁶ cm/s
Km at 15 min [17]: 50.9 ± 7.86 µM
Vmax [18]: 8.52 ± 0.81 fmol/mg protein/min

OC[C@@H](O)[C@@H](O)[C@H](O)[C@H](O)CO [[^14C]Mannitol, Mannitol]
Papp A→B at 60 min, 0.125 µCi/mL [19]: 42.1 ± 0.5 ×10⁻⁶ cm/s
Papp A→B at 60 min, 0.125 µCi/mL [20]: 18.4 ± 0.9 ×10⁻⁶ cm/s

CCC(=O)O[C@@H](O[P@](=O)(CCCCc1ccccc1)CC(=O)N1C[C@H](C2CCCCC2)C[C@H]1C(=O)O)C(C)C [fosinopril, Fosinopril]
effect on apical [3H]Gly-Sar uptake compared to control [21]: significantly reduced apical Gly-Sar uptake
